Results from article PMC4834983 (Journal of medicinal chemistry, 2015).

Key:
[1] = system: protein tyrosine phosphatase (PTP)1B; test: Immunoblotting, U251MG glioma cells; format: cell-based, human; conditions: 5 μM
Method in brief: (§1)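 U251MG cells given 5 μM test compound for 0–24 h. Whole-cell lysates of equal total protein immunoblotted for pErk1/2, Erk1/2, pS-Akt, Akt, pJAK2, JAK2, SOCS3 and PTP1B, with β-actin or GAPDH as loading reference.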

[2] = Body weights and signs of toxicity in tumor-bearing mice; format: in vivo; conditions: 2 mg/kg, oral gavage, 33 days
[3] = system: suppressors of cytokine signaling (SOCS)3; test: Immunoblotting, U251MG glioma cells; format: cell-based, human; conditions: 5 μM
Method in brief: as §1

Stat3:Stat3 = Stat3:Stat3 (Mus musculus, UniProt P42227); test: Cell-free EMSA, nuclear extracts pre-incubated with compound, hSIE probe; format: biochemical
pStat3 = test: Immunoblotting of pStat3 in patient-derived xenograft cells; format: cell-based, human; conditions: 5 μM, 3 h
Method in brief: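 Glioma patient-derived xenograft G22 cells (DMEM, 5–10% heat-inactivated FBS) given 5 μM test compound for 0–24 h. Whole-cell lysates immunoblotted for pStat3 and Stat3, with GAPDH as loading reference.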

pErk1/2MAPK = test: Immunoblotting, U251MG glioma cells; format: cell-based, human; conditions: 5 μM
Method in brief: as §1

pS-Akt = test: Immunoblotting, U251MG glioma cells; format: cell-based, human; conditions: 5 μM
Method in brief: as §1

U251MG cells = test: Immunofluorescence staining/confocal microscopy of mitosis; format: cell-based, human; conditions: 15 h treatment
Method in brief: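 U251MG cells on coverslips synchronised by double thymidine block (2 mM) and released for 9 h. Then given DMSO, 100 nM paclitaxel or 8 μM test compound for 15 h. Fixed in 4% paraformaldehyde, permeabilised with 0.1% digitonin and blocked in 0.2% BSA. Stained with anti-β-tubulin (1:350) and anti-MAP1B (1:300) for 1 h at room temperature, then fluorescent secondaries and DAPI; confocal imaging.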

pYStat3 = test: Immunoblotting of pStat3 in treated U251MG cells; format: cell-based, human; conditions: 5 μM, glioma cells, immunoblotting
Method in brief: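 Whole-cell lysates from U251MG cells given test compound at 5 μM for 0–24 h, or at 0–5 μM for 2 h. Immunoblotted for pY705Stat3 and total Stat3, with GAPDH as loading reference.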

pStat5 = test: Immunoblotting, EGF-stimulated NIH3T3/hEGFR fibroblasts; format: cell-based, mouse; conditions: 5 μM pre-treatment
Method in brief: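 NIH3T3/hEGFR fibroblasts pretreated with or without 5 μM test compound for 3 h, then stimulated with 1 μg/ml EGF for 12 min. Whole-cell lysates, equal total protein, immunoblotted for pStat1/Stat1, pStat5/Stat5 and pErk1/2/Erk1/2.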

Stat3 = Stat3 DNA-binding activity/EMSA of nuclear extracts from treated glioma cells; format: cell-based, human; conditions: 5 μM, glioma cells, EMSA
G10 cells = test: Growth of glioma patient-derived xenograft cells in vitro; format: cell-based; conditions: Homo sapiens, read-out: inhibitory activity against growth of G10 cells

Chain of Stat3:Stat3 (P42227 2-770 limits assumed): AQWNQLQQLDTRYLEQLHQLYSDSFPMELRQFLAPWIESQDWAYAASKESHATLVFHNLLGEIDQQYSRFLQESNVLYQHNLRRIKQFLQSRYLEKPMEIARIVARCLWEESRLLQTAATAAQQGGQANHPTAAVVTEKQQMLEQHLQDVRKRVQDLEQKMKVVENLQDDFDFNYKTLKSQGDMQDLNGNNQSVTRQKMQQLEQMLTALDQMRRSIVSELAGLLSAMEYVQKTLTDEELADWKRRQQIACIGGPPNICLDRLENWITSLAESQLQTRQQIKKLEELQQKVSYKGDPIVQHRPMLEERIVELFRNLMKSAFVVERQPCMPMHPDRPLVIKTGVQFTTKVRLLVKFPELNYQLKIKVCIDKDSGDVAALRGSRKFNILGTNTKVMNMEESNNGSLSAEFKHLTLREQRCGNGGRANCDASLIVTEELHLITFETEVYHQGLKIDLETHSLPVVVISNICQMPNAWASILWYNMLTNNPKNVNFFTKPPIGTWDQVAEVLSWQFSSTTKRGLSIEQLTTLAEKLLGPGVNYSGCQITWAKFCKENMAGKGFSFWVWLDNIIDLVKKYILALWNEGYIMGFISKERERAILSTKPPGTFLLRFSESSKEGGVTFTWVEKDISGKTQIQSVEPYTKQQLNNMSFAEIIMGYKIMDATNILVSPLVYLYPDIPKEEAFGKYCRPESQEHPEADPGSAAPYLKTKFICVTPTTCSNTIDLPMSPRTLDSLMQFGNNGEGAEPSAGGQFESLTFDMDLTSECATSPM

## C/C=C(\C)C(=O)OCC1=C2/C(=C\[C@@]3(C)CC[C@](O)(O3)[C@H](C)C[C@@H]2O)OC1=O [Compound 22]
[1]
  effect on PTP1B levels: no effects
[2]
  body weights or obvious signs of toxicity: No significant changes
[3]
  effect on SOCS3 levels: no effects
Stat3:Stat3; 5 μM, 30 min pre-incubation, NIH3T3/v-Src nuclear extracts
  Stat3:Stat3/DNA-binding activity (complexation), cell-free EMSA: diminished
Stat3:Stat3; in the presence of 50 μM Cys
  Stat3:Stat3/DNA complexation in the presence of Cys: strongly inhibited
pStat3
  effect on Phospho-Stat3 in G22 cells: strongly inhibited
pErk1/2MAPK
  effect on pErk1/2MAPK levels: no effects
pS-Akt
  effect on pS-Akt levels: no effects
U251MG cells
  chromatid structures and sister-chromatids segregation (mitosis): caused defects
pYStat3
  effect on pStat3 in treated tumor cells: strongly inhibited
pStat5
  effect on EGF-stimulated pStat5 levels: no effect
Stat3
  effect on Stat3 DNA-binding activity in treated tumor cells: strongly inhibited
G10 cells
  inhibition at 5 µM: 45 to 60%
